This is an account of results in ChEMBL document CHEMBL1130118, “A novel radioiodination reagent for protein radiopharmaceuticals with L-lysine as a plasma-stable metabolizable linkage to liberate m-iodohippuric acid after lysosomal proteolysis” (J Med Chem, 1997).

Format in all cases: ADME, organism-based
In series [1] the test system is Mus musculus. The experiment in a line: The biodistribution time for [131 I ]L-HML-NGA radioactivity after concomitant administration of [131 I ]L-HML-NGA and [125 I ]MPH-NGA in mice. It is expressed as percent injected dose per neck. To be noted: in vivo. In short, it runs like this: (§1)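 Six-week-old male ddY mice were given one i.v. co-injection of a 131I/125I-labelled NGA pair, each diluted to 90 µg/mL protein in 0.1 M PBS pH 6.0 and mixed 1:1, giving 9 µg of each radioiodinated NGA per mouse. Groups of five were killed at 5, 15, 30 min, 1 h and 3 h. Organs were weighed and counted in a well counter. Values are % ID per organ, blood as % ID/g, mean (SD).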

For series [2], the system named is Mus musculus. The experiment in a line: The biodistribution time for [131 I ]L-HML-NGA radioactivity after concomitant administration of [131 I ]L-HML-NGA and [125 I ]D-HML-NGA in mice. It is expressed as percent injected dose per stomach. The settings on record: in vivo. In short, it runs like this: as §1
A short description of series [3]: Cumulative radioactivity exerted by [131 I ]L-HML-NGA in the feces at 24 hour postinjection of [131 I ]L-HML-NGA and [125 I ]MIH-NGA. To be noted: in vivo. Summed up:
(§2)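 Mice received one i.v. co-injection of the dual-isotope NGA mixture, 9 µg of each radioiodinated protein, and were housed in metabolic cages for 24 h. Cumulative urine and feces were collected and counted. Values are % injected dose, mean (SD) of five animals, with a Student's paired t-test between the two co-administered conjugates.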

Series [4] concerns Mus musculus. The experiment in a line: The biodistribution time for [131 I ]L-HML-NGA radioactivity after concomitant administration of [131 I ]L-HML-NGA and [125 I ]D-HML-NGA in mice. It is expressed as percent injected dose per intestine. The settings on record: in vivo. In short, it runs like this:
as §1

The test system of series [5] is Mus musculus. The experiment in a line: The biodistribution time for [131 I ]L-HML-NGA radioactivity after concomitant administration of [131 I ]L-HML-NGA and [125 I ]L-HML-IT-NGA in mice. It is expressed as percent injected dose per gram of blood tissue. To be noted: in vivo. Summed up: as §1
Series [6] relates to Mus musculus. In words: The biodistribution time for [131 I ]L-HML-NGA radioactivity after concomitant administration of [131 I ]L-HML-NGA and [125 I ]L-HML-IT-NGA in mice. It is expressed as percent injected dose per liver. To be noted: in vivo. Summed up:
as §1

In series [7] the test system is Mus musculus. The experiment in a line: Biodistribution time for compound radioactivity after concomitant administration of compound and [125 I ]MIH-NGA in mice. It is expressed as % injected dose per liver. Values are mean(SD) of 5 animals for each experiment after 5 minutes. The settings on record: in vivo. Summed up:
as §1

The subject of series [8] is Mus musculus. The experiment in a line: The biodistribution time for [131 I ]L-HML-NGA radioactivity after concomitant administration of [131 I ]L-HML-NGA and [125 I ]L-HML-IT-NGA in mice. It is expressed as percent injected dose per gram of blood tissue. Values are mean(SD) of five anim. The settings on record: in vivo. Summed up: as §1
Series [9] deals with Mus musculus. The experiment in a line: The biodistribution time for [131 I ]L-HML-NGA radioactivity after concomitant administration of [[131 I ]L-HML-NGA and [125 I ]D-HML-NGA in mice. It is expressed as percent injected dose per kidney. The settings on record: in vivo. Summed up:
as §1

The species named for series [10] is Homo sapiens. In words: The percent protein-bound radioactivity in NGAfractions following incubation of radioiodinated [131 I ]L-HML-NGA in human serum after 1 hour. In short, it runs like this: (§3)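 Conjugates were diluted to 0.5 mg/mL in 0.1 M PBS pH 6.0, and 20 µL was added to 230 µL of freshly prepared human serum. Samples were incubated at 37 °C and taken at 1, 3, 6 or 24 h. Protein-bound fraction (Rf 0) was separated from small metabolites (Rf 0.6-0.9) by paper chromatography in methanol-water 4:1. Protein-bound radioactivity was divided by the initial radiochemical purity. Values are mean (SD).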

The test system of series [11] is Mus musculus. In words: The biodistribution time for [131 I ]L-HML-NGA radioactivity after concomitant administration of [131 I ]L-HML-NGA and [125 I ]D-HML-NGA in mice. It is expressed as percent injected dose per neck. To be noted: in vivo. Summed up:
as §1

Series [12] has as its system Mus musculus. The experiment in a line: The biodistribution time for [131 I ]L-HML-NGA radioactivity after concomitant administration of [131 I ]L-HML-NGA and [125 I ]MPH-NGA in mice. It is expressed as percent injected dose per stomach. To be noted: in vivo. Summed up: as §1
Series [13] can be described thus: Cumulative radioactivity exerted by [131 I ]L-HML-NGA in the feces at 24 hour postinjection of [131 I ]L-HML-NGA and [125 I ]D-HML-NGA. To be noted: in vivo. In short, it runs like this: as §2
For series [14], the species on record is Homo sapiens. In words: The percent protein-bound radioactivity in NGAfractions following incubation of radioiodinated [131 I ]L-HML-NGA in human serum after 24 hours. Summed up: as §3
For series [15], the system named is Mus musculus. In words: The biodistribution time for [131 I ]L-HML-NGA radioactivity after concomitant administration of [[131 I ]L-HML-NGA and [125 I ]L-HML-IT-NGA in mice. It is expressed as percent injected dose per kidney. To be noted: in vivo. In short, it runs like this: as §1
For series [16], the system named is Mus musculus. In words: The biodistribution time for [131 I ]L-HML-NGA radioactivity after concomitant administration of [[131 I ]L-HML-NGA and [125 I ]MPH-NGA in mice. It is expressed as percent injected dose per kidney. To be noted: in vivo. In short, it runs like this:
as §1

The test system of series [17] is Mus musculus. The experiment in a line: The biodistribution time for [131 I ]L-HML-NGA radioactivity after concomitant administration of [131 I ]L-HML-NGA and [125 I ]L-HML-IT-NGA in mice. It is expressed as percent injected dose per neck. To be noted: in vivo. In short, it runs like this:
as §1

Series [18] deals with Mus musculus. In words: The biodistribution time for [131 I ]L-HML-NGA radioactivity after concomitant administration of [131 I ]L-HML-NGA and [125 I ]MIH-NGA in mice. It is expressed as percent injected dose per intestine. To be noted: in vivo. In short, it runs like this: as §1
Series [19] is described as follows: Cumulative radioactivity exerted by [131 I ]L-HML-NGA in the feces at 24 hour postinjection of [131 I ]L-HML-NGA and [125 I ]HML-IT-NGA. To be noted: in vivo. In short, it runs like this:
as §2

Series [20] relates to Mus musculus. The experiment in a line: The biodistribution time for [131 I ]L-HML-NGA radioactivity after concomitant administration of [[131 I ]L-HML-NGA and [125 I ]MIH-NGA in mice. It is expressed as percent injected dose per kidney. The settings on record: in vivo. In short, it runs like this: as §1
The test system of series [21] is Mus musculus. The experiment in a line: The biodistribution time for [131 I ]L-HML-NGA radioactivity after concomitant administration of [131 I ]L-HML-NGA and [125 I ]D-HML-NGA in mice. It is expressed as percent injected dose per gram of blood tissue. The settings on record: in vivo. In short, it runs like this: as §1
Series [22] deals with Mus musculus. In words: The biodistribution time for [131 I ]L-HML-NGA radioactivity after concomitant administration of [131 I ]L-HML-NGA and [125 I ]L-HML-IT-NGA in mice. It is expressed as percent injected dose per intestine. To be noted: in vivo. Summed up: as §1
The nature of series [23]: Cumulative radioactivity exerted by [131 I ]L-HML-NGA in the urine at 24 hour postinjection of [131 I ]L-HML-NGA and [125 I ]D-HML-NGA. To be noted: in vivo. In short, it runs like this:
as §2

Series [24] is described as follows: Cumulative radioactivity exerted by [131 I ]L-HML-NGA in the urine at 24 hour postinjection of [131 I ]L-HML-NGA and [125 I ]MPH-NGA. The settings on record: in vivo. In short, it runs like this: as §2

Several values for one entry are separate records, joined by “and”; a condition that tells them apart may be missing. Equal values may be shown once.

Turning to `N[C@@H](CS)C(=O)SC1CC(=O)N(CCCC[C@H](NC(=O)CNC(=O)c2cccc([131I])c2)C(=O)O)C1=O` (some centres undefined), the Radioactivity in series [1] was 0.05% and 0.23% and 0.09% and 0.03%; in [2], 0.2% and 0.5% and 0.88% and 0.78% and 0.69%; in series [3] it was 5.87%; in [4] it was 1.77% and 4.88% and 7.76% and 9.83% and 8.6%; in [5], 1.13% and 1.72% and 0.8% and 0.48%; in series [6], 54.25%. The Radioactivity in [7] was 94.15%; in series [8], 3.19%; in series [9] it was 1.07% and 4.49% and 1.55% and 0.61% and 0.27%; in series [10], 99.78%; in series [11], 0.13% and 0.28% and 0.17% and 0.12% and 0.05%; in [12], 0.26% and 0.57% and 0.3% and 0.29% and 0.33%. Moreover, the Radioactivity in [13] was 4.4%; in series [14] it was 97.23%; in [15], 0.28% and 4.91% and 4.92% and 0.96% and 0.21%; in [16], 0.76% and 5.3% and 2.3% and 0.31% and 0.13%; in [17], 0.07% and 0.25% and 0.21% and 0.03%; in series [18] it was 0.78% and 3.57% and 5.41% and 6.15% and 4.54%. Moreover, the Radioactivity in series [19] was 2.83%; in series [20] it was 0.84% and 4.16% and 2.19% and 0.51% and 0.16%; in series [21] it was 1.9% and 3.14% and 1.63% and 0.82% and 0.5%; in series [22], 0.35% and 2.3% and 4.98% and 5.54% and 5.14%; in series [23], 80.78%; in series [24], 84.45%.
